# Assay results as given in article PMC3041652 (Arteriosclerosis, thrombosis, and vascular biology, 2011).
# What was measured:
# [1] = system: elastinolytic activity in brachiocephalic atherosclerotic lesions; experiment: Elastinolytic in situ zymography of brachiocephalic artery lesions; assay type: biochemical, mouse
# How it was run: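 Brachiocephalic lesion sections came from apoE-knockout mice fed a high-fat diet for 12 weeks. They were incubated with a fluorescently quenched elastin substrate in incubation buffer alone or with added 100 nmol/L test compound, 20 mmol/L EDTA or 1 μmol/L reference MMP inhibitor. Elastinolytic activity was read as green fluorescence.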
# [2] = target: mouse MMP-12 (Mus musculus, UniProt P34960); experiment: Inhibition of mouse MMP-12; assay type: biochemical
# mouse MMP-12, sequence (P34960 110-473): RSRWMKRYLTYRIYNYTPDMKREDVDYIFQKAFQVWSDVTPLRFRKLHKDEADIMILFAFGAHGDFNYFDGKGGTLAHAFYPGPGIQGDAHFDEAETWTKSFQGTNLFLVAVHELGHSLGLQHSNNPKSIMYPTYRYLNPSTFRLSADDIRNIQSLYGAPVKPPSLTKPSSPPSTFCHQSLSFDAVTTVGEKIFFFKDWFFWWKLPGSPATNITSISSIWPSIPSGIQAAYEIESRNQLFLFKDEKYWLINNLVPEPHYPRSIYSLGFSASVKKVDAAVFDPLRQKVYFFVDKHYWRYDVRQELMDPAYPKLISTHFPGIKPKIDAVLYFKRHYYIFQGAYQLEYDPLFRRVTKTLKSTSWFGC
# [3] = system: monocyte/macrophage invasion; experiment: In vivo subcutaneous sponge monocyte/macrophage invasion assay; set-up: species or system C57Bl/6;Sv129 mice
# How it was run: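 Male C57Bl/6;Sv129 mice carrying multiple subcutaneous sponges were infused by osmotic minipump with test compound (n=7) or PBS (n=7). Sponges were retrieved and either used to isolate monocytes/macrophages or formalin-fixed for histology of proliferation and apoptosis.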
# [4] = system: apoE-knockout mice atherosclerotic plaques; assay type: in vivo, mouse
# How it was run: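 ApoE-null mice (71% C57BL/6, 29% 129 background), both sexes, fed a high-fat diet for 8 weeks. They then received subcutaneous interscapular osmotic minipumps of test compound at 4.6 mg/kg body weight per day in sterile PBS (n=23) or PBS alone (n=27), with the diet continued 4 weeks. Brachiocephalic artery, proximal aorta, descending aorta and heart were analysed histologically. Apoptosis and calcification were scored by immunohistochemistry; calcification area was normalised to lesion area; mean±SEM.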
# [5] = system: rabbit granuloma foam-cell macrophages; experiment: In vitro serum starvation-induced apoptosis of foam-cell macrophages; assay type: cell-based
# [6] = system: other MMPs; settings: cited from earlier work
# [7] = Plasma concentration of inhibitor after osmotic minipump infusion; assay type: in vivo, apoE-knockout mice
# How it was run: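 ApoE-knockout mice on a high-fat diet (n=6) received test compound at 4.6 mg/kg body weight per day by osmotic minipump. MMP inhibitory activity in plasma was measured with a fluorogenic substrate, and inhibitor concentration was derived from a calibration inhibition curve. Intact compound in plasma extracts was confirmed by micro-HPLC coupled to mass spectrometry.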
# [8] = system: mouse monocyte-derived macrophages; experiment: In vitro serum starvation-induced apoptosis of macrophages; assay type: cell-based
# [9] = system: other MMPs
# [10] = system: mouse monocyte-derived macrophages; experiment: In vitro proliferation of monocyte-derived macrophages; assay type: cell-based; settings: 100 nmol/L
# [11] = system: mouse smooth muscle cells; experiment: FasL-induced apoptosis of smooth muscle cells; assay type: cell-based; settings: untreated cells 78±29; unchanged
# [12] = Body weight and plasma lipids after 4 weeks of infusion; assay type: in vivo, apoE-knockout mice; settings: 4.6 mg/kg per day for 4 weeks
# [13] = system: N-cadherin; experiment: N-cadherin Western blotting in macrophages treated with active MMP-12; assay type: cell-based
# [14] = target: human MMP-12; settings: read-out: Ki against human MMP-12; cited from earlier work
# [15] = compared with active MMP-12 alone, 100 nmol/L
structure (smiles),measurement,setting,value
"CNC(=O)[C@H](Cc1ccccc1)NC(=O)[C@H](CC(C)C)[C@H](CSc1cccs1)C(=O)NO [BB94, reference compound]",reduction of elastinolytic activity,[1]; 1 μmol/L,95±4%
"O=C(O)CN(CCN(CC(=O)O)CC(=O)O)CC(=O)O [EDTA, reference compound]",reduction of elastinolytic activity,[1]; 20 mmol/L,94±5%
NC(=O)[C@H](CCC(=O)O)NC(=O)[C@H](CCC(=O)O)NC(=O)[C@H](Cc1cc(-c2ccc(-c3cccc(Cl)c3)cc2)no1)CP(=O)(O)c1ccc(Br)cc1 [RXP470.1],Ki,[2],4 nM
same,proliferative rate of sponge macrophages,[3]; control 4.0±1.1%,5.6±1.6%
same,apoptotic cells in sponges,"[3]; mouse, in vivo",no apoptotic cells were detected
same,reduction of invasive capacity of monocyte/macrophages,"[3]; vs controls, P<0.01",48%
same,reduction of atherosclerotic plaque cross-sectional area,"[4]; at 4 different vascular sites, male and female mice, Western diet",approximately 50%
same,frequency of intraplaque macrophage apoptosis,[4]; baseline 15.3±3.0%,18.1±5.8%
same,"reduction in apoptotic frequency, cleaved PARP-1 immunohistochemistry",[4]; brachiocephalic artery plaques,57%
same,"reduction in apoptotic frequency, pyknotic/fragmented nuclei",[4]; brachiocephalic artery plaques,43%
same,reduction of the number of ISEL-positive macrophages,"[4]; brachiocephalic artery plaques, P<0.05",42%
same,increase of smooth muscle cell:macrophage ratio,"[4]; brachiocephalic artery, P<0.05",33%
same,smooth muscle cells as a proportion of all plaque cells,"[4]; brachiocephalic artery, control 31±3%, P<0.05",41±3%
same,percentage of macrophages of plaque cells,"[4]; brachiocephalic artery, control 42±1%, P<0.01",36±2%
same,area of calcification normalized to lesion area,[4]; control 5.9±2.2%,0.8±0.6%
same,"percentage of proliferating macrophages in brachiocephalic plaques, Ki67",[4]; control 14.8±3.1%,13.6±2.2%
same,"necrotic core size, percentage of total plaque area",[4]; control 24±2%,13±3%
same,number of lesions showing elastin fragmentation,"[4]; control 37%, P<0.05",8%
same,increase in collagen content of lesions,[4]; did not reach statistical significance,26%
same,minimum cap thickness,"[4]; no inhibitor 8.7±1.0, baseline 10.2±1.5",16.4±2.2 μm
same,"lesion size, brachiocephalic artery","[4]; treated mice, at commencement of drug administration 147±32",153±31 ×10^3 μm^2
same,total elastin content of plaques,[4]; vs control,no difference
same,endothelial coverage over plaques,[4]; vs control mice,no differences
same,expression of vascular cell adhesion molecule-1 and MCP-1 and -2,[4]; vs control mice,no difference
same,"reduction in the number of mice with any detectable atherosclerotic lesion, thoracic aorta",[4]; vs controls,70%
same,reduction in the number of plaques containing buried fibrous layers,[4]; vs controls,65%
same,"reduction of plaque cross-sectional area, brachiocephalic artery","[4]; vs controls after 12 weeks of high-fat feeding, P<0.05",44%
same,decrease in the area of calcification normalized to lesion area,"[4]; vs controls, P<0.01",86%
same,reduction in lesion necrotic core size,"[4]; vs controls, P<0.05",46%
same,"reduction in plaque area, aortic sinus","[4]; vs controls, P<0.05",37%
same,"reduction in plaque area, proximal aorta","[4]; vs controls, P<0.05",61%
same,"reduction in plaque size, thoracic aorta","[4]; vs controls, P<0.05",88%
same,reduction in the incidence of calcification in lesions,"[4]; vs controls, P<0.05",72%
same,inhibition of apoptosis,[5]; [15],91%
same,apoptotic rate relative to control cells,[5]; no added MMP-12,significantly reduced
same,less potent against other MMPs than against human MMP-12,[6],2 to 4 orders of magnitude
same,form observed in plasma of infused mice (mass spectroscopy fingerprint analysis),[7],intact form
same,reduction of elastinolytic activity,"[1]; 100 nmol/L, P<0.05",74%
same,"elastinolytic activity, fluorescence of total plaque area","[1]; 100 nmol/L, incubation buffer alone 4.1±0.5%",1.1±0.3%
same,inhibition of apoptosis,[8]; [15],91%
same,apoptotic rate relative to control cells,[8]; no added MMP-12,significantly reduced
same,in vitro selectivity for MMP-12 over other MMPs,[9],greater than 100 fold
same,macrophage proliferation,"[10]; absence of added active MMP-12, control 36±5%",46±13%
same,macrophage proliferation,"[10]; presence of added active MMP-12, MMP-12 alone 46±2%",39±12%
same,rate of FasL-induced apoptosis,[11],70±29 ×10^4 ALU
same,tolerability,[12],well tolerated
same,body weight,[12]; control 35.7±1.2 g,36.2 ± 0.9 g
same,effect on reduction of full-length N-cadherin expression by active MMP-12,[13]; coincubation with active MMP-12,reversed
same,formation of the cleaved fragment of N-cadherin,[13]; in the presence of active MMP-12,negated
same,Ki,[14],0.2 nM
